Legend:
Type in all cases: functional
Leishmania tropica [1] = test: Percentage of growth inhibition of multidrug resistance Leishmania tropica Lines at 15 uM
Outline: (§1)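 Log-phase MDR promastigotes were plated at 3 × 10⁵ cells/well in RPMI 1640-modified medium with 20% FBS and 150 µM DNM. Sesquiterpenes (DMSO stocks diluted in medium) were added and cells kept 72 h at 28 °C. MTT was added for 4 h, formazan dissolved in 20% SDS and A540 read. Growth inhibition is relative to DNM-treated controls without modulator.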

Leishmania tropica [2] = test: Percentage of growth inhibition of multidrug resistance Leishmania tropica Lines at 1 uM.; outline: as §1
Leishmania tropica [3] = test: Percentage of growth inhibition of multidrug resistance Leishmania tropica Lines at 3 uM.; outline: as §1
Leishmania tropica [4] = test: Percentage of growth inhibition of multidrug resistance Leishmania tropica Lines at 7 uM; Value ranges from 0 to 6%; outline: as §1
Leishmania tropica [5] = test: Percent growth inhibition of wild type Leishmania tropica at 1 uM
Outline: (§2)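 Intrinsic toxicity on the wild-type L. tropica LRC clone, with no DNM present. Log-phase promastigotes were plated at 3 × 10⁵ cells/well in RPMI 1640-modified medium with 20% FBS, with sesquiterpene diluted from DMSO stocks, for 72 h at 28 °C. MTT was added for 4 h, then 20% SDS, and A540 read. Percent growth inhibition is taken against untreated control absorbance.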

Leishmania tropica [6] = test: (§3) Percentage of growth inhibition of wild type Leishmania tropica lines at 15 uM; outline: as §2
Leishmania tropica [7] = test: Percentage of growth inhibition of wild type Leishmania tropica lines at 7 uM; Value ranges from 0 to 6%; outline: as §2
Leishmania tropica [8] = test: Percentage of growth inhibition of wild type Leishmania tropica lines at 3 uM; Value ranges from 0 to 6%; outline: as §2
Leishmania tropica [9] = test: Percentage of growth inhibition of multidrug resistance Leishmania tropica Lines at 15 uM; Value ranges from 0 to 6%; outline: as §1
Leishmania tropica [10] = test: Percentage of growth inhibition of wild type Leishmania tropica Lines at 3 uM.; outline: as §2
Leishmania tropica [11] = test: Percentage of growth inhibition of wild type Leishmania tropica Lines at 7 uM.; outline: as §2
Leishmania tropica [12] = test: Percentage of growth inhibition of multidrug resistance Leishmania tropica Lines at 1 uM; outline: as §1
Leishmania tropica [13] = test: Percentage of growth inhibition of multidrug resistance Leishmania tropica Lines at 3 uM; outline: as §1
Leishmania tropica [14] = test: Percentage of growth inhibition of multidrug resistance Leishmania tropica Lines at 7 uM.; outline: as §1
Leishmania tropica [15] = test: as §3; remark: listed apart in the source
Outline: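 WT L. tropica LRC-strain promastigotes (log phase, RPMI 1640-modified medium + 20% heat-inactivated FBS, 28 °C) seeded at 3 × 10⁵ cells/well and exposed without DNM to sesquiterpenes diluted from DMSO stocks. After 72 h at 28 °C, MTT (5 mg/mL in PBS) was added for 4 h, formazan dissolved in 20% SDS, A540 read. Growth inhibition (%) calculated relative to untreated control absorbance.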

| SMILES | inhibition at 15 µM (Leishmania tropica [1]) [%] | inhibition at 1 µM (Leishmania tropica [2]) [%] | inhibition at 3 µM (Leishmania tropica [3]) [%] | inhibition at 7 µM (Leishmania tropica [4]) [%] | inhibition at 1 µM (Leishmania tropica [5]) [%] | inhibition at 15 µM (Leishmania tropica [6]) [%] | inhibition at 7 µM (Leishmania tropica [7]) [%] | inhibition at 3 µM (Leishmania tropica [8]) [%] | inhibition at 15 µM (Leishmania tropica [9]) [%] | inhibition at 3 µM (Leishmania tropica [10]) [%] | inhibition at 7 µM (Leishmania tropica [11]) [%] | inhibition at 1 µM (Leishmania tropica [12]) [%] | inhibition at 3 µM (Leishmania tropica [13]) [%] | inhibition at 7 µM (Leishmania tropica [14]) [%] | inhibition at 15 µM (Leishmania tropica [15]) [%] |
| --- | --- | --- | --- | --- | --- | --- | --- | --- | --- | --- | --- | --- | --- | --- | --- |
| COc1ccc(C(=O)O[C@@H]2C3C[C@H](OC(=O)c4ccco4)[C@]4(C)[C@@H](OC(C)=O)[C@@H](OC(=O)c5ccccc5)C[C@](C)(O)C24OC3(C)C)cc1 (some centres not stated) | 11.8 | < 6 | 6 | 6 | < 6 | < 6 | 6 | 6 | – | – | – | – | – | – | – |
| CC(=O)O[C@@H]1C2C[C@H](OC(=O)c3ccco3)[C@]3(C)[C@@H](OC(C)=O)[C@@H](OC(=O)c4ccco4)C[C@](C)(O)C13OC2(C)C (some centres not stated) | – | < 6 | 6 | 6 | < 6 | < 6 | – | – | 6 | < 6 | < 6 | – | – | – | – |
| CC(=O)O[C@H]1[C@@H](OC(=O)c2ccccc2)C[C@](C)(O)C23OC(C)(C)C(C[C@H](OC(=O)c4ccco4)[C@]12C)[C@H]3OC(=O)c1ccc([N+](=O)[O-])cc1 (some centres not stated) | 51.1 | – | – | – | < 6 | – | 6 | 6 | – | – | – | 6.4 | 13.5 | 26.4 | 10.8 |
| CC(=O)OC[C@@]12[C@@H](OC(C)=O)[C@@H](OC(C)=O)[C@@H]3OC(=O)[C@H](C)[C@@H](C)c4ncccc4C(=O)OC[C@@]4(C)OC1([C@H](OC(C)=O)C4[C@H](OC(C)=O)[C@@H]2OC(C)=O)[C@@]3(C)O | – | < 6 | < 6 | 6 | < 6 | < 6 | – | – | 6 | < 6 | < 6 | – | – | – | – |

Reference: ChEMBL document CHEMBL1148393, “SAR studies of dihydro-beta-agarofuran sesquiterpenes as inhibitors of the multidrug-resistance phenotype in a Leishmania tropica line overexpressing a P-glycoprotein-like transporter” (J Med Chem, 2004)
